# Activity calls are given as the source filed them. The rule behind the calls is not given here.
# Tests used:
# [1] = Mutagenicity in Salmonella typhimurium TA98 at 5 to 100 uM incubated for 96 hrs by Ames fluctuation assay; format: toxicity; details: salmonella enterica subsp. enterica serovar typhimurium, dose 5-100 µM
# In short: (§1)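 Fluctuation format in 384-well plates at 37 °C for 96 h. Tested at 5, 10, 50 and 100 μM, 48 replicates per concentration, with and without rat liver S9. Revertant wells counted when OD430/OD570 > 1.0, compared with control by one-tailed Fisher's exact test. Parallel bacterial cytotoxicity test (OD650) at 0.6–100 μM, with growth below 60% of control flagged as cytotoxic.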
# [2] = Mutagenicity in Salmonella typhimurium TA100 at 5 to 100 uM incubated for 96 hrs by Ames fluctuation assay; format: toxicity; details: salmonella enterica subsp. enterica serovar typhimurium, dose 5-100 µM; in short: as §1
# [3] = Mutagenicity in Salmonella typhimurium TA1537 at 5 to 100 uM incubated for 96 hrs by Ames fluctuation assay; format: toxicity; details: salmonella enterica subsp. enterica serovar typhimurium, dose 5-100 µM; in short: as §1
# [4] = Mutagenicity in Salmonella typhimurium TA1535 at 5 to 100 uM incubated for 96 hrs by Ames fluctuation assay; format: toxicity; details: salmonella enterica subsp. enterica serovar typhimurium, dose 5-100 µM; in short: as §1
# [5] = Mutagenicity in Salmonella typhimurium TA98 at 5 to 100 uM incubated for 96 hrs in presence of rat liver S9 fraction by Ames fluctuation assay; format: toxicity, subcellular; details: salmonella enterica subsp. enterica serovar typhimurium, s9, 96 h, dose 5-100 µM; in short: as §1
# [6] = Mutagenicity in Salmonella typhimurium TA100 at 5 to 100 uM incubated for 96 hrs in presence of rat liver S9 fraction by Ames fluctuation assay; format: toxicity, subcellular; details: salmonella enterica subsp. enterica serovar typhimurium, s9, 96 h, dose 5-100 µM; in short: as §1
# [7] = Mutagenicity in Salmonella typhimurium TA1537 at 5 to 100 uM incubated for 96 hrs in presence of rat liver S9 fraction by Ames fluctuation assay; format: toxicity, subcellular; details: salmonella enterica subsp. enterica serovar typhimurium, s9, 96 h, dose 5-100 µM; in short: as §1
# [8] = Mutagenicity in Salmonella typhimurium TA1535 at 5 to 100 uM incubated for 96 hrs in presence of rat liver S9 fraction by Ames fluctuation assay; format: toxicity, subcellular; details: salmonella enterica subsp. enterica serovar typhimurium, s9, 96 h, dose 5-100 µM; in short: as §1
# [9] = Mutagenicity in Salmonella typhimurium TA98 at 5 to 50 uM incubated for 96 hrs by Ames fluctuation assay; format: toxicity; details: salmonella enterica subsp. enterica serovar typhimurium, dose 5-50 µM; in short: as §1
# [10] = Mutagenicity in Salmonella typhimurium TA100 at 5 to 50 uM incubated for 96 hrs by Ames fluctuation assay; format: toxicity; details: salmonella enterica subsp. enterica serovar typhimurium, dose 5-50 µM; in short: as §1
# [11] = Mutagenicity in Salmonella typhimurium TA1537 at 5 to 50 uM incubated for 96 hrs by Ames fluctuation assay; format: toxicity; details: salmonella enterica subsp. enterica serovar typhimurium, dose 5-50 µM; in short: as §1
# [12] = Mutagenicity in Salmonella typhimurium TA1535 at 5 to 50 uM incubated for 96 hrs by Ames fluctuation assay; format: toxicity; details: salmonella enterica subsp. enterica serovar typhimurium, dose 5-50 µM; in short: as §1
# [13] = Mutagenicity in Salmonella typhimurium TA98 at 5 to 50 uM incubated for 96 hrs in presence of rat liver S9 fraction by Ames fluctuation assay; format: toxicity, subcellular; details: salmonella enterica subsp. enterica serovar typhimurium, s9, 96 h, dose 5-50 µM; in short: as §1
# [14] = Mutagenicity in Salmonella typhimurium TA100 at 5 to 50 uM incubated for 96 hrs in presence of rat liver S9 fraction by Ames fluctuation assay; format: toxicity, subcellular; details: salmonella enterica subsp. enterica serovar typhimurium, s9, 96 h, dose 5-50 µM; in short: as §1
# [15] = Mutagenicity in Salmonella typhimurium TA1537 at 5 to 50 uM incubated for 96 hrs in presence of rat liver S9 fraction by Ames fluctuation assay; format: toxicity, subcellular; details: salmonella enterica subsp. enterica serovar typhimurium, s9, 96 h, dose 5-50 µM; in short: as §1
# [16] = Mutagenicity in Salmonella typhimurium TA1535 at 5 to 50 uM incubated for 96 hrs in presence of rat liver S9 fraction by Ames fluctuation assay; format: toxicity, subcellular; details: salmonella enterica subsp. enterica serovar typhimurium, s9, 96 h, dose 5-50 µM; in short: as §1
# [17] = AUC (0 to infinity) in Sprague-Dawley rat at 2 mg/kg, iv and measured upto 24 hrs by LC-MS/MS analysis; format: ADME, organism-based; design: dose 2 mg/kg, time < 24 hrs, route iv; details: in vivo
# In short: (§2)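 Female BALB/c nude mice or male Sprague-Dawley rats, 6–8 weeks old, n = 3 per route. IV by tail vein in DMSO:10% captisol in saline 1:99. PO by gavage in 1% methylcellulose. […] Assayed by LC-MS/MS, non-compartmental PK, mean ± SD.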
# [18] = AUC (0 to infinity) in BALB/c mouse at 3 mg/kg, iv and measured upto 24 hrs by LC-MS/MS analysis; format: ADME, organism-based; design: dose 3 mg/kg, time < 24 hrs, route iv; details: in vivo; in short: as §2
# [19] = AUC (0 to infinity) in BALB/c mouse at 30 mg/kg, po and measured upto 24 hrs by LC-MS/MS analysis; format: ADME, organism-based; design: dose 30 mg/kg, time < 24 hrs, route po; details: in vivo; in short: as §2
# [20] = Genotoxicity in Chinese hamster CHO-K1 cells at 8 to 1000 uM incubated for 24 hrs by micronucleus test; format: toxicity, cell-based, Cricetulus griseus; details: cho-k1, 24 h, dose 8-1000 µM
# In short: (§3)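 CHO-K1 cells, 96-well format, exposed to 8–1000 μM for either 4 h at 37 °C with rat liver S9 or 24 h at 37 °C without S9. Micronuclei detected by high-content fluorescence imaging. Positive controls were cyclophosphamide 7.2 μM and mitomycin C 0.3 μM. One-tailed two-sample equal-variance t-test.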
# [21] = Genotoxicity in Chinese hamster CHO-K1 cells at 8 to 1000 uM incubated for 4 hrs in presence of rat liver S9 fraction by micronucleus test; format: toxicity, subcellular, Cricetulus griseus; details: s9, 4 h, dose 8-1000 µM; in short: as §3
# [22] = Metabolic stability in human hepatocytes assessed as metabolite formation at 10 uM incubated for 4 hrs by UHPLC-MS/MS analysis; format: ADME, cell-based, Hepatocyte
# In short: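 Human hepatocytes at 1.0 × 10^6 cells/mL incubated with compound at 10 μM for 0, 120 and 240 min at 37 °C. Quenched with 2 volumes of acetonitrile, centrifuged at 16,000g for 15 min, and supernatant analyzed by UHPLC-MS/MS.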
# [23] = tested on: HCC827; test: Antitumor activity against human luciferase tagged HCC827 cells xenografted in intracranial PDX BALB/c mouse model assessed as tumor regression at 10 mg/kg,po BID for 21 days by Bioluminescence imaging analysis; format: functional, organism-based; details: time 21.0 day
# In short: (§4)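 Female BALB/c nude mice given 3 × 10^5 HCC827-luc cells in 2 μL RPMI1640 into the right forebrain under anesthesia. Randomized on day 20 after inoculation, n = 10 per group. Dosed PO b.i.d. at 12 h intervals for 21 days in 1% methylcellulose, with vehicle control. Biweekly IVIS imaging 10 min after IP D-luciferin, plus biweekly body weight. Day-21 means compared by unpaired two-tailed t-test.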
# [24] = Toxicity in intracranial PDX BALB/c mouse model xenografted with human luciferase tagged HCC827 cells assessed as body weight loss at 10 mg/kg,po BID for 21 days; format: organism-based; details: in vivo, 504 h, time 21 day; in short: as §4
# [25] = Toxicity in intracranial PDX BALB/c mouse model xenografted with human luciferase tagged HCC827 cells assessed as adverse clinical effects at 10 mg/kg,po BID for 21 days; format: organism-based; details: in vivo, 504 h, time 21 day; in short: as §4
# [26] = Toxicity in Sprague-Dawley rat assessed as at 1 mg/kg, iv; details: in vivo
# [27] = Toxicity in Sprague-Dawley rat assessed as at 5 mg/kg, po; details: in vivo
# [28] = Unbound brain-to-plasma concentration ratio in Han Wistar rat at 10 mg/kg,po and measured after 16 hrs by LC-MS/MS analysis; format: ADME, organism-based; details: read-out: K(p,uu,brain)
# [29] = Dissociation constant, pKa of compound by pH-metric titration method; format: physicochemical
Structure (SMILES),Activity [1],Activity [2],Activity [3],Activity [4],Activity [5],Activity [6],Activity [7],Activity [8],also measured
COc1cc2ncnc(Nc3ccc(F)c(Cl)c3)c2cc1OCCON1CCOCC1,Non-Toxic,Non-Toxic,Non-Toxic,Non-Toxic,Non-Toxic,Non-Toxic,Non-Toxic,Non-Toxic,–
COc1cc2ncnc(Nc3cccc(Cl)c3F)c2cc1OCCON1CCN(C)CC1,–,–,–,–,–,–,–,–,Activity [9]: Non-Toxic; Activity [10]: Non-Toxic; Activity [11]: Non-Toxic; Activity [12]: Non-Toxic; Activity [13]: Non-Toxic; Activity [14]: Non-Toxic; Activity [15]: Non-Toxic; Activity [16]: Non-Toxic; AUC(0-inf) [17]: 0.61 µM·h; AUC [18]: 0.866 µM·h; AUC(0-inf) [19]: 5.29 µM·h; Activity [20]: Non-Toxic; Activity [21]: Non-Toxic; Drug metabolism [22]: < 5%; Activity [23]: Active; Activity [24]: Non-Toxic; Activity [25]: Non-Toxic
COc1cc2ncnc(Nc3cccc(Cl)c3F)c2cc1OCCON1CCOCC1,Non-Toxic,Non-Toxic,Non-Toxic,Non-Toxic,Non-Toxic,Non-Toxic,Non-Toxic,Non-Toxic,Activity [26]: Non-Toxic; Activity [27]: Non-Toxic
COc1cc2ncnc(Nc3ccc(F)c(Cl)c3)c2cc1OCCCN1CCOCC1 [GEFITINIB],Non-Toxic,Non-Toxic,Non-Toxic,Non-Toxic,Non-Toxic,Non-Toxic,Non-Toxic,Non-Toxic,Kp uu at 16 h [28]: 0.009
NO [HYDROXYAMINE],–,–,–,–,–,–,–,–,pKa [29]: 5.9

# — ChEMBL document CHEMBL5390273, “Discovery of a Hydroxylamine-Based Brain-Penetrant EGFR Inhibitor for Metastatic Non-Small-Cell Lung Cancer” (J Med Chem, 2023)
